According to ChEMBL document CHEMBL2177088, “Melittin suppresses VEGF-A-induced tumor growth by blocking VEGFR-2 and the COX-2-mediated MAPK signaling pathway” (J Nat Prod, 2012):
Calls of active or inactive are those of the source. The rule behind the calls is not given here.

Key:
[1] = tested on: HUVEC; assay: Antiangiogenic activity against VEGFA-stimulated capillary differentiation in HUVEC after 18 hrs by matrigel assay; format: functional, cell-based; conditions: Homo sapiens
How it was run: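 VEGF-A-HUVECs (HUVECs stably transfected with pcDNA3.1 carrying mouse VEGF-A164, G418-selected) were plated at 1 × 10^5 cells on polymerised growth factor-reduced Matrigel (5 mg/mL) with 5, 10 or 20 μM. They were incubated 18 h at 37 °C, 5% CO2, then washed, fixed and photographed (100×). Tube area per random field was quantified by image analysis. Three experiments in triplicate; IC50 read from the dose curve.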

[2] = tested on: HUVEC; assay: Down regulation of COX2 expression in VEGFA-stimulated HUVEC at 5 to 20 uM after 24 hrs by Western blot analysis; format: functional, cell-based; conditions: Homo sapiens
[3] = tested on: HUVEC; assay: Antiangiogenic activity against VEGFA-stimulated cell proliferation in HUVEC after 48 hrs by BrdU incorporation assay; format: functional, cell-based; conditions: Homo sapiens
[4] = tested on: HUVEC; assay: Down regulation of VEGF-A expression in VEGFA-stimulated HUVEC at 5 to 20 uM after 24 hrs by Western blot analysis; format: functional, cell-based; conditions: Homo sapiens
[5] = target: T1, MAP kinase p38 (Homo sapiens) (UniProt O15264+Q15759+Q16539+P53778); assay: Increase of VEGFA-stimulated p38 phosphorylation in HUVEC by Western blot analysis in presence of p38 inhibitor SB203580; format: protein assay
How it was run: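 VEGF-A-HUVECs were pretreated 30 min with SB203580 before the compound was added. Lysates with phosphatase inhibitors (10 μg/lane) were separated by 10% SDS-PAGE and immunoblotted (1:1000) for phospho-p38 and total p38, detected by HRP-ECL.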

[6] = tested on: HUVEC; assay: Down regulation of VEGFA-stimulated VEGF-A expression in HUVEC at 5 to 20 uM after 24 hrs by Western blot analysis in presence of p38 inhibitor SB203580; format: functional, cell-based; conditions: Homo sapiens
[7] = tested on: Mus musculus; assay: Toxicity in VEGFA-stimulated mouse highly metastatic LLC cells xenografted C57BL/6 mouse assessed as mortality at 0.5 to 5 mg/kg, sc qd for 18 days; format: organism-based; design: dose 0.5-5 mg/kg, route subcutaneous; conditions: in vivo, 432 h
How it was run: (§1)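 C57BL/6 mice bearing sc right-flank VEGF-A-hm LLC tumours (1 × 10^6 cells) were dosed sc at 0.5 or 5 mg/kg from day 12 after inoculation, over the 18-day growth study. Animals were monitored for body weight loss, lethargy, hair loss and mortality.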

[8] = Cytotoxicity against HUVEC assessed as cell viability at 5 uM after 48 hrs by MTT assay relative to control; format: cell-based; conditions: human, HUVEC cells; read-out: Activity
How it was run: (§2)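 Native (non-transfected) HUVECs were seeded at 1 × 10^4 cells/well on 0.1% gelatin in complete M199 for 24 h. They were then exposed to 1, 5, 10, 20 or 40 μM in serum-free M199 for 48 h at 37 °C. MTT was added for 3 h and formazan dissolved in 2-propanol. After centrifugation, supernatant absorbance was read at 570 nm and expressed as % of control. Three independent experiments in triplicate.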

[9] = tested on: Lewis lung carcinoma cell line; assay: Antitumor activity against VEGFA-stimulated mouse highly metastatic LLC cells xenografted in C57BL/6 mouse assessed as reduction of tumor weight at 0.5 mg/kg, […] relative to control; format: functional; design: scale not given: the % may be the effect or the level left; conditions: route subcutaneous
[10] = tested on: Mus musculus; assay: Toxicity in VEGFA-stimulated mouse highly metastatic LLC cells xenografted C57BL/6 mouse assessed as lethargy at 0.5 to 5 mg/kg, sc qd for 18 days; format: organism-based; design: dose 0.5-5 mg/kg, route subcutaneous; conditions: in vivo, 432 h; how it was run: as §1
[11] = tested on: Mus musculus; assay: Toxicity in VEGFA-stimulated mouse highly metastatic LLC cells xenografted C57BL/6 mouse assessed as reduction of body weight at 0.5 to 5 mg/kg, sc qd for 18 days; format: organism-based; design: dose 0.5-5 mg/kg, route subcutaneous; conditions: in vivo, 432 h; how it was run: as §1
[12] = tested on: Lewis lung carcinoma cell line; assay: Antitumor activity against VEGFA-stimulated mouse highly metastatic LLC cells xenografted in C57BL/6 mouse assessed as reduction of tumor weight at 5 mg/kg, […] relative to control; format: functional; design: scale not given: the % may be the effect or the level left; conditions: route subcutaneous
[13] = tested on: HUVEC; assay: Inhibition of VEGFA-stimulated PGE2 production in HUVEC at 5 to 20 uM after 24 hrs by ELISA; format: functional, cell-based; conditions: Homo sapiens
[14] = tested on: Lewis lung carcinoma cell line; assay: Antiangiogenic activity against VEGFA-stimulated mouse highly metastatic LLC cells xenografted in C57BL/6 mouse assessed as reduction of vessel formation at 5 mg/kg, sc qd for 7 days relative to control; format: functional; design: scale not given: the % may be the effect or the level left; conditions: route subcutaneous
How it was run: (§3)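 VEGF-A-hm LLC cells (5 × 10^5 in 50 μL) were inoculated intradermally into the back skin of mice. Compound was given sc at 0.5 or 5 mg/kg/day for 7 days, starting day 3 after inoculation. Mice were killed on day 10 and the inoculated skin separated from underlying tissue. Only vessels directly supplying the tumour were counted under a dissecting microscope; reduction is versus untreated control.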

[15] = tested on: Lewis lung carcinoma cell line; assay: Antitumor activity against VEGFA-stimulated mouse highly metastatic LLC cells xenografted in C57BL/6 mouse assessed as tumor growth inhibition at 0.5 mg/kg, […] relative to control; format: functional; conditions: sc, 432 h, route subcutaneous, read-out: TGI
[16] = tested on: HUVEC; assay: Down regulation of VEGFA-stimulated COX2 expression in HUVEC at 5 to 20 uM after 24 hrs by Western blot analysis in presence of p38 inhibitor SB203580; format: functional, cell-based; conditions: Homo sapiens
[17] = tested on: HUVEC; assay: Down regulation of COX2 expression in HUVEC at 5 to 20 uM after 24 hrs by Western blot analysis; format: functional, cell-based; conditions: Homo sapiens
[18] = tested on: HUVEC; assay: Down regulation of VEGF-A expression in HUVEC at 5 to 20 uM after 24 hrs by Western blot analysis; format: functional, cell-based; conditions: Homo sapiens
[19] = tested on: HUVEC; assay: Down regulation of VEGFR2 expression in VEGFA-stimulated HUVEC at 5 to 20 uM after 24 hrs by Western blot analysis; format: functional, cell-based; conditions: Homo sapiens
[20] = tested on: Mus musculus; assay: Toxicity in VEGFA-stimulated mouse highly metastatic LLC cells xenografted C57BL/6 mouse assessed as hair loss at 0.5 to 5 mg/kg, sc qd for 18 days; format: organism-based; design: dose 0.5-5 mg/kg, route subcutaneous; conditions: in vivo, 432 h; how it was run: as §1
[21] = target: T1, MAP kinase p38 (Homo sapiens); assay: Increase of VEGFA-stimulated p38 phosphorylation in HUVEC by Western blot analysis; format: protein assay
How it was run: (§4)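 VEGF-A-HUVECs exposed to 1, 5 or 10 μM were lysed with protease and phosphatase inhibitors (1 mM NaF, 1 mM Na3VO4). Lysates (10 μg/lane) were run on 10% SDS-PAGE and immunoblotted (1:1000) for phospho- and total ERK1/2, JNK and p38, detected by HRP-ECL.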

[22] = tested on: Lewis lung carcinoma cell line; assay: Antitumor activity against VEGFA-stimulated mouse highly metastatic LLC cells xenografted in C57BL/6 mouse assessed as tumor growth inhibition at 5 mg/kg, […] relative to control; format: functional; conditions: sc, 432 h, route subcutaneous, read-out: TGI
[23] = tested on: HUVEC; assay: Inhibition of VEGFA-stimulated VEGF production in HUVEC at 5 to 20 uM after 24 hrs by enzyme immunoassay; format: functional, cell-based; conditions: Homo sapiens
[24] = tested on: HUVEC; assay: Down regulation of VEGFR2 expression in HUVEC at 5 to 20 uM after 24 hrs by Western blot analysis; format: functional, cell-based; conditions: Homo sapiens
[25] = target: c-Jun N-terminal kinase, JNK (Homo sapiens) (UniProt P45983+P53779+P45984); assay: Inhibition of VEGFA-stimulated JNK phosphorylation in HUVEC by Western blot analysis; format: cell-based; how it was run: as §4
[26] = target: Mitogen-activated protein kinase; ERK1/ERK2 (Homo sapiens) (UniProt P27361+P28482); assay: Inhibition of VEGFA-stimulated ERK1/2 phosphorylation in HUVEC by Western blot analysis; format: protein assay; how it was run: as §4
[27] = Cytotoxicity against HUVEC assessed as cell viability at 10 uM after 48 hrs by MTT assay relative to control; format: cell-based; conditions: human, HUVEC cells; read-out: Activity; how it was run: as §2
[28] = tested on: Mus musculus; assay: Toxicity in VEGFA-stimulated mouse highly metastatic LLC cells xenografted C57BL/6 mouse assessed as hair loss at 0.5 to 5 mg/kg, sc qd for 7 days; format: organism-based; design: dose 0.5-5 mg/kg, route subcutaneous; conditions: in vivo, 168 h
[29] = tested on: Mus musculus; assay: Toxicity in VEGFA-stimulated mouse highly metastatic LLC cells xenografted C57BL/6 mouse assessed as lethargy at 0.5 to 5 mg/kg, sc qd for 7 days; format: organism-based; design: dose 0.5-5 mg/kg, route subcutaneous; conditions: in vivo, 168 h
[30] = Cytotoxicity against HUVEC assessed as cell viability at 20 uM after 48 hrs by MTT assay relative to control; format: cell-based; conditions: human, HUVEC cells; read-out: Activity; how it was run: as §2
[31] = Cytotoxicity against HUVEC assessed as cell viability at 40 uM after 48 hrs by MTT assay relative to control; format: cell-based; conditions: human, HUVEC cells; read-out: Activity; how it was run: as §2
[32] = Cytotoxicity against HUVEC assessed as cell viability at 1 uM after 48 hrs by MTT assay relative to control; format: cell-based; conditions: human, HUVEC cells; read-out: Activity; how it was run: as §2
[33] = tested on: Mus musculus; assay: Toxicity in VEGFA-stimulated mouse highly metastatic LLC cells xenografted C57BL/6 mouse assessed as mortality at 0.5 to 5 mg/kg, sc qd for 7 days; format: organism-based; design: dose 0.5-5 mg/kg, route subcutaneous; conditions: in vivo, 168 h
[34] = tested on: Lewis lung carcinoma cell line; assay: Antiangiogenic activity against VEGFA-stimulated mouse highly metastatic LLC cells xenografted in C57BL/6 mouse assessed as reduction of vessel formation at 0.5 mg/kg, sc qd for 7 days relative to control; format: functional; design: scale not given: the % may be the effect or the level left; conditions: route subcutaneous; how it was run: as §3

Sequence of Mitogen-activated protein kinase; ERK1/ERK2 (Homo sapiens) (P27361 whole entry, looked up): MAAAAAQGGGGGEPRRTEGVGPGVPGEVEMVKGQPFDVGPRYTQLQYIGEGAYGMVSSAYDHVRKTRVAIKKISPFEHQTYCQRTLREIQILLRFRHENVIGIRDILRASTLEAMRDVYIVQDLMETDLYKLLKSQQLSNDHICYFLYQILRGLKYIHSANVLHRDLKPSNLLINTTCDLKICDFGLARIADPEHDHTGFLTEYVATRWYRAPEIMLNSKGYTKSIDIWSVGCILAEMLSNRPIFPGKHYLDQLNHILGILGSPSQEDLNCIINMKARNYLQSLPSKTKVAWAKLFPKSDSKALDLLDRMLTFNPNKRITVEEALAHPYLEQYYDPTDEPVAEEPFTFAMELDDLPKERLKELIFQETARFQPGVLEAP
Sequence of Mitogen-activated protein kinase; ERK1/ERK2 (Homo sapiens) (P28482 whole entry, looked up): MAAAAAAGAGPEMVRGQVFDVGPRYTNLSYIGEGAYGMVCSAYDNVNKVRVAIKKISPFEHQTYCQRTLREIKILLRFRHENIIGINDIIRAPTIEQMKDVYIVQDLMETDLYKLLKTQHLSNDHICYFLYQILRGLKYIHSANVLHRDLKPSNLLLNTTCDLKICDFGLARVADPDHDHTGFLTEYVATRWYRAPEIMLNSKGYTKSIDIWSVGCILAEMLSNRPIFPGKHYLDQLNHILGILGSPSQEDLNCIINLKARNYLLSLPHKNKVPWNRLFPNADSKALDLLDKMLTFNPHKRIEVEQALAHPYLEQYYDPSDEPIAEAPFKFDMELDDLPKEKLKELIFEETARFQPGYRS

With `CC[C@H](C)[C@H](NC(=O)CN)C(=O)NCC(=O)N[C@@H](C)C(=O)N[C@H](C(=O)N[C@@H](CC(C)C)C(=O)N[C@@H](CCCCN)C(=O)N[C@H](C(=O)N[C@@H](CC(C)C)C(=O)N[C@H](C(=O)N[C@H](C(=O)NCC(=O)N[C@@H](CC(C)C)C(=O)N1CCC[C@H]1C(=O)N[C@@H](C)C(=O)N[C@@H](CC(C)C)C(=O)N[C@H](C(=O)N[C@@H](CO)C(=O)N[C@@H](Cc1c[nH]c2ccccc12)C(=O)N[C@H](C(=O)N[C@@H](CCCCN)C(=O)N[C@@H](CCCNC(=N)N)C(=O)N[C@@H](CCCCN)C(=O)N[C@@H](CCCNC(=N)N)C(=O)N[C@@H](CCC(N)=O)C(=O)N[C@@H](CCC(N)=O)C(N)=O)[C@@H](C)CC)[C@@H](C)CC)[C@@H](C)O)[C@@H](C)O)C(C)C)C(C)C` [MELITTIN] the IC50 [1] was 13 µM, the inhibition [1] was “Dose-dependent effect” and the Activity [2] was “Active”. For the same compound, the IC50 [3] was 18 µM, the inhibition [3] was “Dose-dependent effect” and the Activity [4] was “Active”. For the same compound, the Activity [5] was “inactive”, the Activity [6] was “inactive” and the Activity [7] was “Non-toxic”. The viability at 48 h, 5 µM [8] was 98.9%, the Activity [9] was 60% and the Activity [10] was “Non-toxic”. The Activity [11] was “Non-toxic”, the Activity [12] was 91% and the inhibition [13] was “Active”. The Activity [14] was 59%, the inhibition in vivo at 0.5 mg/kg [15] was 25% and the Activity [16] was “inactive”. For the same compound, the Activity [17] was “inactive”, the Activity [18] was “inactive” and the Activity [19] was “Active”. The Activity [20] was “Non-toxic”, the Activity [21] was “Dose-dependent effect” and the inhibition in vivo at 5 mg/kg [22] was 57%. The inhibition [23] was “Active”, the Activity [24] was “inactive” and the inhibition [25] was “Active”. For the same compound, the inhibition [26] was “Dose-dependent effect”, the viability at 48 h, 10 µM [27] was 99.4% and the Activity [28] was “Non-toxic”. The Activity [29] was “Non-toxic”, the viability at 48 h, 20 µM [30] was 98.5% and the viability at 48 h, 40 µM [31] was 96.5%. The viability at 48 h, 1 µM [32] was 104%, the Activity [33] was “Non-toxic” and the Activity [34] was 52%.

In the case of `CS(=O)(=O)Nc1ccc([N+](=O)[O-])cc1OC1CCCCC1` [NS-398], the inhibition [1] is reported as “Active”, the inhibition [3] is reported as “Active” and the Activity [14] is reported as 22%. It also gave an inhibition in vivo at 5 mg/kg [22] of 42%.
